Assay outcomes: PubChem BioAssay, Sanford-Burnham Center for Chemical Genomics
A selection: hits, their analogues and other compounds. The true share with any hit is near 1.9%.
UBC9 SUMO inh – inhibitors of in vitro SUMOylation cascade, primary screen, biochemical, HTRF, uHTS; 0.36% of 290,000 active; HTRF SUMOylation assay, SAE1/SAE2 + UBC9; AID 2006, 2009; inhibition, % at 35 µM; in the data active = inhibition above about 50%, passing the limit was not always enough
DNMT1 inh – human DNMT1 methyltransferase inhibitors, primary screen, biochemical, molecular beacon, fluorescence, HinP1I cleavage, uHTS; 0.83% of 360,000 active; AID 588458, 2011; inhibition (reported as % activation of signal), % at 10 µM; DNA (cytosine-5)-methyltransferase 1 (Homo sapiens), P26358; in the data active = inhibition above about 50%
Scp1 inh – Scp-1 phosphatase inhibitors, primary screen, biochemical, colorimetric, uHTS | 0.88% of 340,000 active | inhibition, % at 20 µM | AID 493091, 2011 | Recombinant Scp1, phosphopeptide, malachite green phosphate absorbance | Carboxy-terminal domain RNA polymerase II polypeptide A small phosphatase 1 (Homo …;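 active = inhibition above about 50% at 20 µM, limit read from the data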;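 also: plate controls were DMSO wells with enzyme for no effect and wells lacking enzyme for full effect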
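Test system: SCP-1 catalytic domain; Buffer or medium: Acidic Tris acetate buffer with magnesium and detergent; Also added: Phosphorylated 17-residue peptide substrate; Compound: single 20 µM dose, 1% DMSO; Schedule: enzyme reaction 45 min at room temperature, colour 5 min, stabilisation 30 min; Signal: Phosphate-binding colour reagent, absorbance read at 630 nm.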
LMPTP block – LMPTP phosphatase inhibitors, primary screen, biochemical, fluorescence intensity, uHTS. recombinant LMPTP-A, OMFP fluorogenic substrate. 0.22% of 360,000 active. inhibition, % at 20 µM;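 active = compounds that cut the enzyme signal by at least half of the control window in the single-dose screen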;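 also: plate controls were DMSO wells with enzyme plus substrate for no effect and substrate without enzyme for full effect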
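Assay system: LMPTP-A enzyme. Input: 0.625 nM LMPTP-A final. Probe or stimulus: 400 µM OMFP. Compound dosing: single 20 µM dose. Schedule: 50 min dark incubation at room temperature. Detection: fluorescence intensity of OMFP turnover product. Read-out: percent inhibition versus substrate-only and uninhibited controls. Benchmarks: no-enzyme low control, uninhibited high control.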
STEP block – STEP phosphatase inhibitors, primary screen, biochemical, fluorescence intensity, uHTS; 0.25% of 360,000 active; AID 588621, 2011; recombinant STEP, OMFP fluorogenic substrate; inhibition, % at 20 µM; Tyrosine-protein phosphatase non-receptor type 5 (Homo sapiens), P54829;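 active = inhibition at 20 µM, scaled per plate between control wells, above about 37%, limit read from the data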;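 also: 0% = DMSO with enzyme and substrate and 100% = substrate only without enzyme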
Target sequence (P54829 whole entry, looked up): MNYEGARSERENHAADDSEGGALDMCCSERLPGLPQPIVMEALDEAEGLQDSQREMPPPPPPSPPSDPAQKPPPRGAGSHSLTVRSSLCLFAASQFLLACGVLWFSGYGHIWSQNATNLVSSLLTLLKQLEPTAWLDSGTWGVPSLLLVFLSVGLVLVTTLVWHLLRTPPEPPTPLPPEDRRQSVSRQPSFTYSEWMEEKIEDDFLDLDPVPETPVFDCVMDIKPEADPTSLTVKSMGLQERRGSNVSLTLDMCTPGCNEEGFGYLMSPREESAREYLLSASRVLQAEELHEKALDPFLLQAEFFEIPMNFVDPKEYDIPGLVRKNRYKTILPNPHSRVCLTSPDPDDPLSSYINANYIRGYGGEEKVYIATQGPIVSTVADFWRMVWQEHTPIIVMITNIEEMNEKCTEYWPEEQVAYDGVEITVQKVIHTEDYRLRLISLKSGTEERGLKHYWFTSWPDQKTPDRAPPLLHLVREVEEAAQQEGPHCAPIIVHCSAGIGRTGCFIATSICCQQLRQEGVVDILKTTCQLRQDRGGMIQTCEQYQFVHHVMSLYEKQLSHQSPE
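Measure: Control-normalized % inhibition with plate pattern correction | Test system: STEP phosphatase, cell-free reaction | Medium: pH 6.0 Bis-Tris with DTT and Tween 20 | Technique: Fluorescence, 480/540 nm | Times: Reaction 20 min, ambient temperature | Doses: Single compound dose of 20 µM, 1% DMSO final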
SUMO1 PPI mod – modulators of SUMO1 protein-protein interactions, primary screen, biochemical, uHTS; Small ubiquitin-related modifier 1 (Homo sapiens), P63165; SUMO1 binding to a labelled peptide, TR-FRET, 1 h; inhibition, % at 20 µM; 0.33% of 360,000 active; in the data active = inhibition above about 37%
* marks the source's active call; other numbers are inactive results; · = no result shown; ! = a repeat was not active.

SMILES	UBC9 SUMO inh	DNMT1 inh	Scp1 inh	LMPTP block	STEP block	SUMO1 PPI mod
CCCCCCN1CCN(C2CN(Cc3ccc([N+](=O)[O-])cc3)S(=O)(=O)C2)CC1 (stereo not drawn)	·	-3	·	-2	-1	-23
CCOC(=O)/C=C(\C)Sc1cc(O)c2ccccc2c1O	74*	41	-7	9	26	21
CC1(C)CC(NC(=O)c2cc(Cl)ccc2Cl)CC(C)(C)N1	1	5	-10	1	0	6
CCc1nc(Nc2cccc(F)c2)c2oc3ccccc3c2n1	6	2	-4	2	-1	0
COc1cccc(C(=O)NC(=S)Nc2nnn(C)n2)c1	2	10	-2	0	-3	1
Cc1cc(C(=O)N2CCC2(C)C(=O)NCc2cccc3ccccc23)nn1C (stereo not drawn)	·	7	·	-2	-1	-2
O=C(N/N=C/c1ccncc1)c1cccc(NC(=O)c2ccc(Cl)cc2)c1	62*	-11	36	16	34	11
CCOC(=O)C1(C)CCN1C(=O)Cc1ccc(OC)cc1 (stereo not drawn)	·	1	·	-2	-3	-4
N#C/C(=C\c1ccc(C(=O)O)cc1)c1nc2sc3c(c2c(=O)[nH]1)CCCC3	60*	43	76*	27	-6	31
CN(C(=O)c1cccc(S(=O)(=O)N2CCOCC2)c1)c1c(N)n(Cc2ccccc2)c(=O)[nH]c1=O	·	-1	5	0	-1	2
Cn1ncc(Cl)c1C(=O)N1CCN(c2ncccn2)CC1	18	3	-1	-2	-3	-2
O=C(O)CCCn1c(O)c(C=C2N=c3ccccc3=N2)sc1=S	-8	3	-7	1	0	-24
Cc1nnc(C)c2c(C)n(-c3ccc4ncccc4c3)c(C)c12	33	-7	1	54*	3	-1
Cc1ccccc1C(=O)Nc1ccc(N2CCCC2)cc1	5	-6	8	10	1	-6
Cc1cccc(-n2c(O)c(C=Nc3ccccc3-c3n[nH]c(=S)[nH]c3=O)c3ccccc3c2=O)n1	17	0	0	4	6	-4
Cn1c(=NC(=O)C2CCN(S(=O)(=O)c3cccs3)CC2)sc2ccccc21	-1	1	-1	1	0	43*!
COCC(=O)NCc1ccc2c(c1)cc(C)n2C	7	-1	1	0	-2	-15
Cc1nc(S/C(=C/c2ccc(OCc3ccc(C(=O)O)cc3)cc2)C(=O)O)n[nH]1	58*	5	15	4	6	-8
C=CCOc1ccccc1/C=c1\sc2nc(=O)c(C)nn2c1=O	-2	53*	8	3	3	25
COc1ccccc1C(=O)NCC(=O)OCC(=O)N(CC(C)C)c1c(N)n(Cc2ccccc2)c(=O)[nH]c1=O	·	-8	2	0	2	-1
Nc1nnc(-c2cc3c(ccc4ccccc43)oc2=O)s1	66*	·	·	·	·	·
CC(C)CCCCCCNC(=S)Nc1ccc(S(=O)(=O)N2CCOCC2)cc1	-46	-9	-8	2	4	5
C/C(=N\NC(=O)c1cccc(F)c1)c1ccc(NC(=O)Cc2ccccc2)cc1	2	2	-5	-6	-1	4
NC(=O)c1sc2nc3c(c(-c4ccco4)c2c1N)CCCC3	-12	0	0	0	4	-10
S=C(NCCCN1CCOCC1)NCCCN1CCOCC1	-2	-1	-2	-7	94*	-2
SMILES	UBC9 SUMO inh	DNMT1 inh	Scp1 inh	LMPTP block	STEP block	SUMO1 PPI mod
COc1cccc2c1C(=O)c1c(O)c3c(c(O)c1C2=O)C[C@@](O)(C(=O)CO)C[C@@H]3O[C@H]1C[C@H](N)[C@@H](O)[C@H](C)O1	·	-176	-14	14	-4	97*
CC[n+]1c(/C=C(\C)Nc2ccccc2)sc2ccccc21	-8	-3	79*	1	1	-1
NS(=O)(=O)c1ccc(N/N=C/c2ccccc2Br)cc1	-4	-3	-2	4	-3	60*
CCC(C)NC(=O)CSc1nc2cc3c(cc2c(=O)n1Cc1ccco1)OCO3 (stereo not drawn)	21	14	-5	-1	-1	42*
COc1cc(NCc2ccccc2O)c2ncccc2c1	7	-14	-13	0	1	-14
C/C(=N\NC(=O)c1cc(O)ccc1O)c1cccc(NC(=O)c2ccc(Cl)cc2)c1	52	-13	49	44	12	44*
O=C1C(=C(I)I)c2ccccc2-c2ccccc21	·	115*	44	37	11	36*
CCCNC(=O)c1ccc2c(=O)c(O)c(-c3ccsc3)[nH]c2c1	53*	18	-6	0	2	-22
C/C(=N\NC(=O)c1cccs1)C(C)(C)C	4	4	-2	0	-3	6
O=C(NCc1ccc(Cl)cc1)C1CCCN(c2ncnc3c2nc2n3CCCCC2)C1 (stereo not drawn)	5	-1	-2	0	0	-2
Nc1nccnc1C(=O)OCC(=O)Nc1ccc2[nH]c(=O)[nH]c2c1	·	2	10	3	2	80*
O=c1[nH][nH]c2c1[C@H](c1ccc(F)cc1)O[C@H](C1CCCCC1)C2	·	·	·	-1	·	6
COc1ccc(CCNC(=O)/C(C#N)=C2\N=C(NC(=O)c3ccco3)c3ccccc32)cc1	18	-3	-15	1	1	-19
O=C(O)/C=C/c1cn(-c2ccccc2)nc1-c1cc2ccccc2o1	51*	-14	0	0	1	-19
O=C(NC(C1CC1)C1CC1)C1CCC(=O)N(CCCN2CCCC2=O)C1 (stereo not drawn)	26	-1	-7	-1	-3	6
CCn1cc(C(=O)O)c(=O)c2cnc(N3CCN(C(=S)NC(=O)c4ccc(OC)cc4)CC3)nc21	0	3	-5	65*	10	7
CC(=O)c1ccc(NC(=O)c2ccc(N3C(=O)c4cccnc4C3=O)cc2)cc1	15	-5	7	3	2	41*
Cn1nnnc1SCc1ccc([N+](=O)[O-])cc1	-4	12	-1	-1	1	-16
Cc1ccc(C(=O)Nc2nccs2)cc1	18	0	-4	-3	-2	2
